Measurements: publication PMC4334733 (International journal of toxicology, 2015)
Values joined by “and” are separate entries in the source; they are usually repeats but may differ in a detail not shown here. Identical values can stand only once. “Also recorded” adds a separate entry of the source. Counter-ions that a name gives are not always drawn.

How the values were obtained:
rats = settings: oral 100 mg/kg TDF for 8 weeks; cited from earlier work
kidney gene expression = assay: Toxicogenomics: microarray gene expression analysis of kidney; format: in vivo, mouse
liver gene expression = assay: Toxicogenomics: microarray gene expression analysis of liver; format: in vivo, mouse; settings: 1000 mg/kg TDF for 91 days vs vehicle
Outline: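 Female BALB/c mice received 1000 mg/kg by daily oral gavage for 91 days, or vehicle (50 mM trisodium citrate dihydrate), n=7 per group. They were killed on Day 92, 24 hr after the last dose. Total RNA from a 20–50 mg left liver lobe section was hybridized to Mouse Gene 1.0 ST arrays. Fold change versus vehicle was tested by t-test with Benjamini-Hochberg correction.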

Female BALB/c mice = assay: 13-week daily oral toxicity study of TDF; format: in vivo, mouse; settings: for Clinical Chemistry, Day 29 and Day 92: CHO cholesterol, TRI triglycerides
Wistar rats = settings: 600 mg/kg TDF for 5 weeks; cited from earlier work
[1] = format: in vivo, mouse
Outline: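 Female BALB/c mice were gavaged daily (10 ml/kg) at 50, 500 or 1000 mg/kg; the vehicle was 50 mM trisodium citrate dihydrate. Tenofovir was quantified against 2.5–2000 ng/ml plasma standards using peak area ratio to indinavir and 1/y-weighted linear regression. Noncompartmental Cmax, Tmax and AUClast were derived.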

[2] = kidney, 1000 mg/kg TDF for 91 days vs vehicle, regulation Down, p<0.05, N=7
[3] = kidney, 1000 mg/kg TDF for 91 days vs vehicle, regulation Up, p<0.05, N=7

CC(C)OC(=O)OCOP(=O)(CO[C@H](C)Cn1cnc2c(N)ncnc21)OCOC(=O)OC(C)C [TDF, Tenofovir disoproxil fumarate]
Renal toxicity (rats): induced renal toxicity
Fold change of gene expression in the kidney (all changes) (kidney gene expression; 1000 mg/kg TDF vs vehicle, Day 92): less than 2 fold
Fold Change, Cyp4b1 (kidney gene expression; [2]): 1.60 fold
Fold Change, Polr3e (kidney gene expression; [2]): 1.87 fold
Fold Change, Gm10804 (predicted gene 10804) (kidney gene expression; [3]): 1.65 fold
Fold Change, Rorc (RAR-related orphan receptor gamma) (kidney gene expression; [3]): 1.77 fold
Fold Change, Cml3 (camello-like 3) (liver gene expression; down expressed, p<0.05, N=7): 2.08 fold
Fold Change, Gm4952 (liver gene expression; down expressed, p<0.05, N=7): 2.15 fold
Fold Change, Gm15401 (liver gene expression; down expressed, p<0.05, N=7): 2.44 fold
Fold Change, Rgs16 (liver gene expression; down expressed, p<0.05, N=7): 2.86 fold
Fold Change, Serpinb1a (liver gene expression; down expressed, p<0.05, N=7): 2.70 fold
Fold Change, Gria3 (liver gene expression; upward expressed, p<0.05, N=7): 3.34 fold
Fold Change, Phlda3 (liver gene expression; upward expressed, p<0.05, N=7): 2.41 fold
Fold Change, Rdh11 (liver gene expression; upward expressed, p<0.05, N=7): 2.09 fold
Fold Change, Snord116 (liver gene expression; upward expressed, p<0.05, N=7): 2.15 fold
Fold Change, Sult1e1 (liver gene expression; upward expressed, p<0.05, N=7): 4.39 fold
Fold Change, Cdkn1a (cyclin-dependent kinase inhibitor 1A, P21) (liver gene expression; upward expressed, p<0.05, N=7, 1000 mg/kg): 3.7 fold and 3.70 fold
Survival (Female BALB/c mice; TDF 0, 50, 500 or 1000 mg/kg po daily for 1, 28 or 91 days): All animals survived until their scheduled sacrifice
Clinical Observations: Gasping (incidence) (Female BALB/c mice; TDF 50 mg/kg po daily): 0
Clinical Observations: Hunched Posture (incidence) (Female BALB/c mice; TDF 50 mg/kg po daily): 0
Clinical Observations: Hypoactivity (incidence) (Female BALB/c mice; TDF 50 mg/kg po daily): 0
Clinical Observations: Ruffled Fur (incidence) (Female BALB/c mice; TDF 50 mg/kg po daily): 9 out of 35 and 9 of 35
Mortality (Female BALB/c mice; TDF 50 mg/kg po daily): 0
Clinical Chemistry, Day 29 and Day 92 (Female BALB/c mice; TDF 50 mg/kg po daily): ^↓(CHO, TRI)
Clinical Observations: Gasping (incidence) (Female BALB/c mice; TDF 500 mg/kg po daily): 0
Clinical Observations: Hunched Posture (incidence) (Female BALB/c mice; TDF 500 mg/kg po daily): 0
Clinical Observations: Hypoactivity (incidence) (Female BALB/c mice; TDF 500 mg/kg po daily): 0
Clinical Observations: Ruffled Fur (incidence) (Female BALB/c mice; TDF 500 mg/kg po daily): 9 out of 35 and 9 of 35
Mortality (Female BALB/c mice; TDF 500 mg/kg po daily): 0
Clinical Chemistry, Day 29 and Day 92 (Female BALB/c mice; TDF 500 mg/kg po daily): ^↓(CHO, TRI)
Clinical Observations: Gasping (incidence) (Female BALB/c mice; TDF 1000 mg/kg po daily): two mice and 2 of 35
Clinical Observations: Hunched Posture (incidence) (Female BALB/c mice; TDF 1000 mg/kg po daily): one mouse and 1 of 35
Clinical Observations: Hypoactivity (incidence) (Female BALB/c mice; TDF 1000 mg/kg po daily): two mice and 2 of 35
Clinical Observations: Ruffled Fur (incidence) (Female BALB/c mice; TDF 1000 mg/kg po daily): 31 out of 35 and 31 of 35
Histopathology: Liver (Days 29 and 92) (Female BALB/c mice; TDF 1000 mg/kg po daily): Minimal/Mild Cytomegaly
Mortality (Female BALB/c mice; TDF 1000 mg/kg po daily): 0
Body Weight (Female BALB/c mice; TDF 1000 mg/kg po daily, vs control): significantly lower mean body weights; also recorded: ^↓(Days 36 and 43)
Clinical Chemistry, Day 29 and Day 92 (Female BALB/c mice; TDF 1000 mg/kg po daily): ^↓(CHO, TRI)
Liver cytomegaly after 4-week recovery (Female BALB/c mice; TDF 1000 mg/kg, Day 119 necropsy): not present; also recorded: not observed
Decreases in cholesterol (CHO) and triglyceride (TRI) levels (Female BALB/c mice; TDF 1000 mg/kg, study Days 29 and 92): 30–48%
Liver cytomegaly, minimal or mild (incidence) (Female BALB/c mice; TDF 1000 mg/kg/day for 28 days, necropsy Day 29): 7 of 10
Liver cytomegaly, minimal or mild (incidence) (Female BALB/c mice; TDF 1000 mg/kg/day for 91 days, necropsy Day 92): 6 of 15
Histopathologic changes in the kidneys (Female BALB/c mice; any dose group): No histopathologic changes
Nephrotoxicity (Wistar rats): nephrotoxicity was observed

C[C@H](Cn1cnc2c(N)ncnc21)OCP(=O)(O)O [Tenofovir]
Liver cytomegaly (Female BALB/c mice; 50 or 500 mg/kg/day): not present
Mouse AUC plasma level of tenofovir relative to healthy volunteers ([1]; after 1000 mg/kg dose, human value ref 29): approximately eight
Accumulation between dosing Days 1 and 91 (Cmax or AUC) ([1]; plasma tenofovir, oral TDF 50-1000 mg/kg daily): no evidence of accumulation
